The list is not random: actives were taken first. Their share in the collection is about 1%.
PERK inh = block of dimerizer-induced PERK translation repression, primary screen, PERK inhibitor project, CHO PERK-DD cells, SEAP luminescence, HTS | inhibition, % at 5.6 µM | CHO PERK-DD fusion, SEAP luminescence translation reporter | AID 1416, 2008 | 220,000 tested, 0.17% active | Eukaryotic translation initiation factor 2-alpha kinase 3 (Homo sapiens), Q9NZJ5;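 active means inhibition above the mean inhibition of all tested compounds plus 3 SD, set separately per screening campaign, cut at about 2.9% in these data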;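 further: PERK kinase domain activated by AP20187 dimerizer at 100 nM; 0% = DMSO with dimerizer and 100% = rapamycin at 8.4 µM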
Target sequence (Q9NZJ5 whole entry, looked up, the tested form may be a part): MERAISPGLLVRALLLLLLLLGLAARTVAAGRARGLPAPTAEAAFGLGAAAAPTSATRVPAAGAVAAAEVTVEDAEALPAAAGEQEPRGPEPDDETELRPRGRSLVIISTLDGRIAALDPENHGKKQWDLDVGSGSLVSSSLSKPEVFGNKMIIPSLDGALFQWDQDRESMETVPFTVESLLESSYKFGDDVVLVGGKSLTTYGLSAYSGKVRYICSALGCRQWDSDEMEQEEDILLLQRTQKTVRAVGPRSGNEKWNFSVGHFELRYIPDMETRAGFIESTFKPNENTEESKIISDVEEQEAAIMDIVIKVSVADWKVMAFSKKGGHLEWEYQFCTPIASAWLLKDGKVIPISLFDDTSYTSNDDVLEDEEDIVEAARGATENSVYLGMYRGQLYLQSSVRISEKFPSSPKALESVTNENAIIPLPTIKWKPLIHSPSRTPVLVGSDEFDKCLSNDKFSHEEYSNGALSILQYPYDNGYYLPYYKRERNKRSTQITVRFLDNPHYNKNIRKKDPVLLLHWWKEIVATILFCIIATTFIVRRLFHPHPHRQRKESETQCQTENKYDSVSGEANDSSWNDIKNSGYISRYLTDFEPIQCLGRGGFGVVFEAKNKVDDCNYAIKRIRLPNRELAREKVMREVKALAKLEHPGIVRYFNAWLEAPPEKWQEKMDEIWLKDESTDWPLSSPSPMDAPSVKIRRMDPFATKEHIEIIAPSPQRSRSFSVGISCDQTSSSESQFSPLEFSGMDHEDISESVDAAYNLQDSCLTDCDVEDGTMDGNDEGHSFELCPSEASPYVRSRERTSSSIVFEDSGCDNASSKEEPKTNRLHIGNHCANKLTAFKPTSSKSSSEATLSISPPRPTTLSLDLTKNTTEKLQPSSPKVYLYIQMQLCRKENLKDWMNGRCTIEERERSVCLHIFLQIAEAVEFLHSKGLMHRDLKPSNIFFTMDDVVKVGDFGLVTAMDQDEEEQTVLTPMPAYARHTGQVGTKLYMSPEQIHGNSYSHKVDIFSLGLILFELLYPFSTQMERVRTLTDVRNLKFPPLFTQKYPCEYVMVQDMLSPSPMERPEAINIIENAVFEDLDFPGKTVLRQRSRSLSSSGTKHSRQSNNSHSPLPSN
HMGR II inh = inhibitors of E. faecalis class II HMGR, primary screen, biochemical, Enterococcus faecalis. HMG-CoA reductase (Enterococcus faecalis, mvaE). purified E. faecalis HMGR, NADPH absorbance 340 nm kinetic. inhibition, % at 10 µM. 190,000 tested, 0.41% active;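 active means inhibition above a set limit, the median over all tested compounds plus 3 SD, cut at about 9.5% in these data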;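 further: enzyme runs in reverse so mevalonate oxidation gives rising NADPH absorbance; 0% = complete reaction with DMSO and 100% = background rate lacking mevalonate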
zVAD death inh = inhibitors of zVAD-triggered necroptosis, primary screen, L929 cells. L929 zVAD necroptosis rescue, ATP luminescence, 24 h; with zVAD 60 µM. 220,000 tested, 0.38% active. AID 1377, 2008. viability rescue, % at 10 µM;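 active means activation, scaled between plate controls, above about 75%, limit read from the data; inactive means activation under that limit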;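 further: 0% = zVAD with DMSO and 100% = DMSO alone without zVAD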
Rad51 HR inh = human RAD51 strand exchange inhibitors, primary screen, biochemical, fluorescence; DNA repair protein RAD51 homolog 1 (Homo sapiens), Q06609; hRad51 DNA strand exchange, fluorescence dequenching; inhibition, % at 10 µM; 200,000 tested, 0.085% active; AID 1385, 2008;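 active means inhibition above 40% at the single screening dose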;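 further: 0% = DMSO control wells and 100% = blanks with heterologous ssDNA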
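material = hRad51 filaments on single-stranded DNA | reagent = Donor/quencher-labelled 47-bp dsDNA substrate | compound = 10 µM final, single point | schedule = strand-exchange reaction 15 min at room temperature | measured by = fluorescein emission 520 nm, excitation 485 nm | read-out basis = % inhibition versus plate control and blank means | benchmarks = plate controls and plate blanks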
TNF necrop inh = inhibitors of TNF-alpha triggered necroptosis, primary screen, cell-based, Jurkat FADD-/-, single concentration. activation (protection from cell death), % at 10 µM. 220,000 tested, 0.068% active. Jurkat FADD-/- TNF necroptosis rescue, ATP luminescence, 24 h; 0 = TNF only, 100 = no-TNF cells;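 active means activation, meaning protection from cell death, of at least 50% relative to plate controls; inactive means activation below 50%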;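 further: necroptosis triggered by 40 ng/mL TNF-alpha added together with compound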
zVAD death conf = inhibitors of zVAD-triggered necroptosis in L929, confirmation, L929 cells, duplicate runs; L929 zVAD-induced necroptosis rescue, ATP luminescence, 24 h; activation (protection from necroptosis), % at 10 µM; shares compounds with zVAD death inh; 760 tested, 16% active;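 active means mean protection from necroptosis of at least 50% over duplicate tests; inactive means mean protection below 50%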;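 further: 0% = cells with zVAD alone and 100% = vehicle cells without zVAD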
Numbers without * were called inactive; / = no result shown.

SMILES	PERK inh	HMGR II inh	zVAD death inh	Rad51 HR inh	TNF necrop inh	zVAD death conf
CSCCC(NS(=O)(=O)/C=C/c1ccccc1)C(=O)O (centres undefined)	1	10*	1	1	2	/
CCCC(C)C(=O)OCC(=O)NCc1ccc(OC)c(OC)c1 (centres undefined)	0	-3	4	-3	0	/
O=C1N/C(=C/c2cccs2)C(=O)N1Cc1ccc(Br)cc1	0	-4	2	-1	2	/
COc1cc(C(=O)Nc2cccc(-c3cn4cccnc4n3)c2)cc(OC)c1OC	0	1	58	4	-4	/
COc1cc(NC(=O)Cn2nnc(-c3ccncc3)n2)cc(OC)c1	1	3	77*	6	-4	30
CCCCN(CC)CCCNC(=O)c1cc2c(=O)n(C)c3ccccc3c2n1C	0	1	80*	-4	-1	34
O=C(N/N=C/C=C/c1ccccc1)c1cc(C2CC2)[nH]n1	-1	/	77*	16	8	4
CC(C)OCCCNC(=O)c1cc2c(=O)n(C)c3ccccc3c2n1C	-1	-1	10	11	0	/
CC(OC(=O)CN1C(=O)C2C3C=CC(C4CC34)C2C1=O)C(=O)c1ccccc1 (centres undefined)	1	/	1	/	0	/
Cc1ccc2c(C)nc(Nc3nc(CSc4nc5ccccc5[nH]4)cc(=O)[nH]3)nc2c1	1	-2	87*	6	-22	53*
O=C(NCc1ccco1)C1CCCN(S(=O)(=O)c2ccc(Br)cc2)C1 (centres undefined)	-1	11*	4	-21	0	/
COc1cc(OC)cc(C(=O)NCC(=O)OCC(=O)N2CC(C)CC(C)C2)c1 (centres undefined)	0	-4	2	-3	1	/
COc1ccc(S(=O)(=O)c2cnc3ccccc3n2)cc1	0	-1	76*	1	21	1
COc1ccc(-n2cnc3cc([N+](=O)[O-])ccc32)cc1	1	-5	79*	-19	2	1
CCC(C)c1ccc(OCC(=O)Nc2ccc3[nH]c(=O)[nH]c3c2)cc1 (centres undefined)	0	1	78*	-10	2	40
O=C(Nc1ccc(N2CCCCC2)cc1)C(Cl)c1ccccc1 (centres undefined)	0	-5	77*	2	13	7
COc1ccc(C2Nc3cc(OC)ccc3-n3cccc32)cc1 (centres undefined)	-1	/	1	14	1	/
O=c1/c(=C/c2ccc(O)cc2)sc2n1CCCN=2	1	-1	4	-4	-5	/
N#CCCCN1C(=O)C(=C(C#N)C#N)c2ccccc21	1	-4	76*	-5	-1	0
O=C(/C(=C/c1cccnc1)n1ccnc1)c1ccc(Cl)cc1Cl	0	/	-1	1	-9	/
CCOCCCNC(=O)c1c[nH]c2c(CC)cccc2c1=O	1	-4	3	2	1	/
Cc1ccc(NC(=O)c2cccs2)cc1	1	-1	1	/	-2	/
S=c1[nH]nc(-c2ccncc2)n1/N=C/C(Cl)=C\c1ccccc1	0	-5	85*	/	2	5
N#Cc1sc(=O)[nH]c1Cl	/	/	/	-6	/	/
Cc1cc(Cl)ccc1NNC(=O)CCc1ccccc1	-1	/	0	-3	1	/
SMILES	PERK inh	HMGR II inh	zVAD death inh	Rad51 HR inh	TNF necrop inh	zVAD death conf
CN1CCN(Cc2c(C#N)c3ccccc3n2C)CC1	-1	-6	0	-4	3	/
CCN(c1ccccc1)S(=O)(=O)c1ccc(Oc2ccc(-n3ccnc3)cc2)nc1	-2	-3	87*	-4	1	1
COc1ccc(NC(=O)Nc2cc(C)cc(C)c2)cn1	0	/	5	-40	4	/
CCc1nnc(NS(=O)(=O)c2ccc(N/C=C/C(=O)c3ccc(OC)cc3)cc2)s1	1	5	79*	-2	0	2
COc1ccc(CC(=O)Nc2ccc(-c3cn4ccc(C)cc4n3)cc2)cc1	-3	-3	81*	8	2	24
Clc1ccc2[nH]c3c(c2c1)CCc1cn[nH]c1-3	0	-6	101*	11	90*	83*
CCn1c(=O)c(-c2nc3ccccc3[nH]2)c(O)c2ccccc21	0	-3	80*	-1	-1	1
CC(=O)Nc1ccc(C(=O)OCc2ccc(Cl)cc2)cc1	1	-2	0	-10	-2	/
O=C(Nc1nccs1)c1ccc(-c2ccc(F)cc2)o1	0	-3	83*	-4	5	1
N#CCCCN1C(=O)C(O)(CC(=O)c2ccc3c(c2)OCCO3)c2ccccc21 (centres undefined)	0	-1	-1	-3	-1	/
CCOc1ccccc1-n1c(SCC(=O)Nc2ccc(CC)cc2)nc2n[nH]c(C)c2c1=N	-1	1	80*	-2	-3	43
COc1ccc(/C=C/c2cc(C(F)(F)F)on2)cc1	0	/	1	-26	0	/
Cc1cccc(N2CC(=O)N(c3cccc(C)c3)CC2=O)c1	0	-1	1	2	0	/
COc1ccc(/C=N/Nc2ncc(Br)cn2)c(OC)c1	1	-7	85*	-2	20	1
CC(C)CC(=O)Nc1nc2ccc(S(C)(=O)=O)cc2s1	0	0	81*	-5	-5	10
N#C/C(=C(/O)CO/N=C/c1ccccc1Cl)c1nc2ccccc2[nH]1	2	/	0	4	1	/
CCSC(=O)NC1CCCCC1	1	/	-1	-3	4	/
Fc1cccc(Cl)c1/C=N/Nc1ccccn1	0	-5	83*	-1	16	1
COc1cc(OC)c(S(=O)(=O)NC(C)C)cc1C(=O)O	0	/	0	/	2	/
ClC1=C(Cl)C(Cl)=C(Cl)C1=C/C=C/c1ccccc1	1	/	112*	-10	-29	3
O=C(COc1ccccc1[N+](=O)[O-])N/N=C/c1ccc(O)c([N+](=O)[O-])c1	1	2	1	5	0	/
Cc1ccc(N2CCCn3c2cc(C)c(C#N)c3=O)cc1Cl	0	-8	0	0	-2	/
Cc1cc(C(=O)N/N=C/C=C/c2cccc([N+](=O)[O-])c2)n[nH]1	0	-4	87*	11	19	1
Cc1csc2c(=O)sc(NC(=O)c3ccc(F)cc3Cl)nc12	-1	/	0	8	0	/
Cn1nnnc1SCc1ccc(C(=O)Nc2nccs2)cc1	0	1	92*	0	43	88*
COc1c(F)c(F)c(C(=O)O)c(Nc2cccc(C)c2)c1F	0	-5	1	-7	1	/

Screening data: PubChem, several laboratories
